Measured values from PubChem BioAssay AID2204 (Vanderbilt High Throughput Screening Facility, 2009).

What was measured:
Test in all cases: muscarinic M1-M5 subtype PAM potency panel, profiling panel, selectivity assay for M5 allosteric modulator project, cell-based, calcium flux (AID 2204)
Details in all cases: CHO-K1 mAChR panel, Fluo-4 calcium flux, ACh EC20
[1] = target: Muscarinic acetylcholine receptor M3 (Homo sapiens) (UniProt P20309)
How it was run: (§1)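 System: transfected CHO-K1 cell lines; timing: compound pre-incubation 1.5 min, acetylcholine stimulation 50 s, at 25 °C; detection: intracellular calcium mobilization measurement; medium: HBSS buffer, pH 7.4, with 2.5 mM probenecid, 20 mM HEPES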

[2] = target: Muscarinic acetylcholine receptor M5 (Homo sapiens) (UniProt P08912)
Chain of Muscarinic acetylcholine receptor M5 (Homo sapiens) (P08912 whole entry, looked up): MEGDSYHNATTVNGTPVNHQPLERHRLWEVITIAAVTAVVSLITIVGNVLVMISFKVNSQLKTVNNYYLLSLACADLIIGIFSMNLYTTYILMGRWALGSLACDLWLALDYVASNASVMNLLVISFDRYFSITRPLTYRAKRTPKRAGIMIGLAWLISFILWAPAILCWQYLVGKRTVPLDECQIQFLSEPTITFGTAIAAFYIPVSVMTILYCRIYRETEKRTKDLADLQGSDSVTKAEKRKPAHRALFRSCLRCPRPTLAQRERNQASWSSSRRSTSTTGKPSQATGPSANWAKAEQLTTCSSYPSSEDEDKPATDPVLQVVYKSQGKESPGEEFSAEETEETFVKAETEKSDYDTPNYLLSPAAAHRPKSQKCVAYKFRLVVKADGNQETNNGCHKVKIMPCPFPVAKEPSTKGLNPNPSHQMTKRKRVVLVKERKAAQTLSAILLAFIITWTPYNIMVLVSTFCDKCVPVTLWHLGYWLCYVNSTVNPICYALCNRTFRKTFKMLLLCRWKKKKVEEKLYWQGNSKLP
How it was run: as §1

[3] = target: Muscarinic acetylcholine receptor M1 (Rattus norvegicus) (UniProt P08482)
Chain of Muscarinic acetylcholine receptor M1 (Rattus norvegicus) (P08482 whole entry, looked up): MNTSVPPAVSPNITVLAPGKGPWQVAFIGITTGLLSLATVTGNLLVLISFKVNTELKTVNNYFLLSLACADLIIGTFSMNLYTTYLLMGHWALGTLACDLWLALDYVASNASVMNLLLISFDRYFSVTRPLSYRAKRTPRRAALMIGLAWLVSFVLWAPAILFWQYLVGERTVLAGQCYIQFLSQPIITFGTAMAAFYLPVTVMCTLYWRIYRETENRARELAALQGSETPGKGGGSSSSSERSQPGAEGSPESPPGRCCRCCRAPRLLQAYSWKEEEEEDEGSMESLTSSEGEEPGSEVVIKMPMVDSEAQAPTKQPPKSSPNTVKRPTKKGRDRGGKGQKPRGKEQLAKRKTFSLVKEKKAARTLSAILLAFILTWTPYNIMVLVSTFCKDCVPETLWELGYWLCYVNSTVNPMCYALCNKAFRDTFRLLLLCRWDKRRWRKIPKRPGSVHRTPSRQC
How it was run: as §1

Chain of Muscarinic acetylcholine receptor M3 (Homo sapiens) (P20309 whole entry, looked up): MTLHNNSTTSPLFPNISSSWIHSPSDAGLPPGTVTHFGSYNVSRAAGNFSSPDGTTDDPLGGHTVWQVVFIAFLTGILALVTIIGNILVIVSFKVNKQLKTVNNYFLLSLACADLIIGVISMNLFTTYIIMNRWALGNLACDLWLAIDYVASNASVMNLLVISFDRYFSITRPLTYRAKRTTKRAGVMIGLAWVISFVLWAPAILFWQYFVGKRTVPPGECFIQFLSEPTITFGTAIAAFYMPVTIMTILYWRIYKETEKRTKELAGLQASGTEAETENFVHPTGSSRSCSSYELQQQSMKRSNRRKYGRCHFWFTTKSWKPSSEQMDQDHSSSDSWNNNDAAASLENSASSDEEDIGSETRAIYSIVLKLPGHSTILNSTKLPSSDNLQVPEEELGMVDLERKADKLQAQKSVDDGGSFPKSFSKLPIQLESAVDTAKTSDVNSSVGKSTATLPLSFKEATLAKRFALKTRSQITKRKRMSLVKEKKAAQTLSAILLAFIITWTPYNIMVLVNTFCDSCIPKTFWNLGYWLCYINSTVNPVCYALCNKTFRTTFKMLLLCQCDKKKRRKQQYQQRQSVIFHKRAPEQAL

EC50 [1] | EC50 [2] | EC50 [3] | Structure (SMILES)
10.3 µM | 5.68 µM |  | COc1ccc(CN2C(=O)C(=O)c3ccc(OC(F)(F)F)cc32)cc1
 | 4.83 µM |  | O=C1C(=O)N(Cc2ccc(-c3ccc(Cl)nc3)cc2)c2ccc(OC(F)(F)F)cc21
 | 3.59 µM |  | O=C1C(=O)N(Cc2ccc(-c3ccc(F)nc3)cc2)c2ccc(OC(F)(F)F)cc21
 | 3.26 µM |  | Cn1cc(-c2ccc(CN3C(=O)C(=O)c4cc(OC(F)(F)F)ccc43)cc2)cn1
109 µM | 1.16 µM |  | COc1ccc(CN2C(=O)C(=O)c3cc(OC(F)(F)F)ccc32)cc1
 | 3.86 µM |  | COc1ccccc1-c1ccc(CN2C(=O)C(=O)c3cc(OC(F)(F)F)ccc32)cc1
3.07 µM | 2.65 µM |  | O=C1C(=O)N(Cc2ccc(-c3ccccc3)cc2)c2cc(OC(F)(F)F)ccc21
 | 2.77 µM |  | O=C1C(=O)N(Cc2ccc(-c3ccsc3)cc2)c2ccc(OC(F)(F)F)cc21
 | 1.92 µM |  | O=C1C(=O)N(Cc2ccc(Oc3ccccc3)cc2)c2ccc(OC(F)(F)F)cc21
 | 2.66 µM |  | O=C1C(=O)N(Cc2ccc(-c3ccccc3)cc2)c2ccc(OC(F)(F)F)cc21
6.38 µM | 4.08 µM | 6.04 µM | O=C1C(=O)N(Cc2ccc(Br)cc2)c2ccccc21
